Assay outcomes as filed in PubChem BioAssay.
In the library only some 4.9% were active in any assay of this set; here they are far more common.
APP 5'UTR act = APP 5'UTR luciferase reporter activation | hit rate 1% among 190,000 | activation, % at 2 µM | SH-SY5Y APP 5'UTR luciferase reporter, luminescence; zero percent = DMSO vehicle wells | AID 1276;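 active means activation above a set limit, based on mean plus 3 SD of controls, cut at about 140% in these data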
STAT1 inh = STAT1 signaling inhibition; NIH 3T3 STAT1-luciferase reporter, IFN-gamma, luminescence; inhibition, % at 5.5 µM; hit rate 0.35% among 200,000; AID 920;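 active means inhibition above a set limit, the mean inhibition across all tested compounds plus 3 SD, cut at about 34% in these data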;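 further: 0% = IFN-gamma with DMSO and 100% = IFN-gamma with 300 µM nifuroxazide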
NF-kB neuron act = compounds increasing NF-kB expression in human neuronal cells; NF-kB reporter expression; active compounds read high; fold change at 12.5 µM; hit rate 1.6% among 190,000; in the data active means fold change above about 3.3
STAT3 inh = STAT3 signaling inhibition; U3A cells, IL-6 STAT3-luciferase reporter, luminescence; host cell line lacks STAT1; inhibition, % at 5.5 µM; hit rate 0.89% among 190,000; AID 862;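 active means inhibition above the mean inhibition across all screened compounds plus 3 SD, cut at about 44% in these data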;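 further: 0% = DMSO only wells and 100% = 100 µM nifuroxazide control wells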
STAT1 activator = STAT1 signaling activation. activation (% of control), % at 5.5 µM. hit rate 2.6% among 200,000. NIH 3T3 STAT1-luciferase reporter, IFN-gamma, luminescence; 100% = IFN-gamma alone, no compound;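 active means activation above the screen-wide mean activation plus 3 SD, cut at about 130% in these data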;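 further: raw ratio to IFN-gamma control signal so 100% means no change and 0% no light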
STAT3 activator = STAT3 signaling activation | activation (% of control), % at 5.6 µM | U3A cells, IL-6 STAT3-luciferase reporter, luminescence; 100% = signal with IL-6 EC80 alone | hit rate 0.91% among 190,000 | AID 871;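 active means activation above the screen-wide mean of compound activation plus 3 SD, cut at about 130% in these data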;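 further: 0% = background luminescence of wells with medium and substrate only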
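Assay system – human STAT1-deficient U3A cells with stable STAT3-luciferase reporter · Also added – IL-6 (33 ng/mL) · Schedule – compound 1 h, then IL-6 6 h at 37 °C · Technique – reporter luminescence signal · Evaluation – % activation versus median of IL-6-stimulated wells · Benchmarks – IL-6-only wells as 100% reference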
Starred values were filed as active, the others as inactive; . = no result shown.

SMILES | APP 5'UTR act | STAT1 inh | NF-kB neuron act | STAT3 inh | STAT1 activator | STAT3 activator
C/C(=N\Nc1ccccn1)c1ccc(C(C)C)cc1 | 17 | -24 | 2.7 | 8 | 122 | 95
Cc1cccc(/C(N)=N/OC(=O)Cc2cccs2)c1 | 41 | -35 | 2.7 | 7 | 132* | 100
CCC(Sc1nc(-c2ccccc2)c(C#N)c(=O)[nH]1)C(=O)Nc1nnc(C)s1 (configuration not stated) | 11 | 4 | 1 | 21 | 97 | 91
CCC(COC)NCc1cn(-c2ccc(OC)cc2)nc1-c1cccc(F)c1 (configuration not stated) | -11 | -13 | 0.91 | 9 | 110 | 96
Cc1nc(OCc2c(C)noc2C)c2ccccc2n1 | -20 | 5 | 1.1 | 4 | 97 | 101
COc1ccc(-c2cc3nc4n(c(=O)c3s2)CCC4)cc1 | 160* | 65* | 1.1 | 92* | 40 | 20
O=C(/C=C\c1ccccc1[N+](=O)[O-])Nc1ccccc1 | 73 | -42 | 1.4 | 7 | 135* | 99
Brc1ccc(-c2nc3ncccn3c2NC2CCCCC2)o1 | . | -6 | 0.92 | 11 | 108 | 91
O=C(Cc1nnc(NC(=O)Nc2ccccc2)s1)NCc1ccccc1 | 13 | -1 | 1.4 | -9 | 101 | 107
O=C(Nc1ccc2nc(-c3ccccc3)[nH]c2c1)c1ccco1 | 49 | -6 | 0.55 | 28 | 105 | 79
O=C(/C=C/c1ccc(N2CCCCC2)c([N+](=O)[O-])c1)c1ccc(O)cc1 | 121 | -49 | 3.8* | -29 | 143* | 130
Cc1ccc(N=C2S/C(=C\c3cn(CC(=O)O)c4ccccc34)C(=O)N2C)cc1 | 6 | -3 | 1.3 | -6 | 102 | 105
COc1ccc(Nc2cc(C)nc3ncnn23)c(OC)c1 | 4 | -5 | 1.1 | -1 | 104 | 109
CC(/C=N/NC(=O)CSc1ccccn1)=C\c1ccc(C(C)C)cc1 | 37 | -27 | 1.5 | -12 | 124 | 114
O=C(c1nc2ccccn2c1CNCCCn1cccn1)N1CCCC1 | -10 | -4 | 1 | 8 | 102 | 104
c1ccc(Nc2ncnc3c2oc2ccccc23)cc1 | 51 | -35 | 2.2 | 0 | 132* | 102
CN=Cc1sc2ccccc2c1O | 31 | -1 | 1.1 | -2 | 101 | 102
COc1cccc(NC(=O)/C=C/c2ccco2)c1 | 73 | -29 | 3.7* | -10 | 128 | 108
N/C(=N\OC(=O)c1ccccc1Cl)c1ccccn1 | 123 | 78* | 0.88 | 69* | 31 | 46
CC(Oc1ccccc1)C(=O)NC1=NCCS1 (configuration not stated) | 58 | -36 | . | -10 | 134* | 115
CC1(C)CC(=O)c2cc(N=C/C(C(=O)c3ccccc3)=C(\O)c3ccccc3)c(=O)oc2C1 | 38 | -38 | 1.3 | 7 | 132* | 99
Cc1ccc(-c2cc3cccc[n+]3cc2-c2ccc(C)cc2)cc1 | -6 | 36* | 0.9 | 61* | 68 | 50
O=C(Nc1ccc([N+](=O)[O-])cc1)C1C(c2ccccc2)=C1c1ccccc1 | 25 | -6 | 0.88 | -26 | 106 | 133*
CCNc1nc(C)c2cc(Br)c(=O)n(CC)c2n1 | -17 | -40 | 1.6 | -4 | 139* | 109
Cc1ccc(-c2cc(-c3ccccc3C)[nH]n2)c(O)c1 | 120 | 4 | 6.3* | -14 | 94 | 114
SMILES | APP 5'UTR act | STAT1 inh | NF-kB neuron act | STAT3 inh | STAT1 activator | STAT3 activator
O=c1cc(-c2cccs2)oc2ccc(Cl)cc12 | 36 | -53 | 3.2 | -19 | 147* | 116
C1CCC(C23CC4CC(CC(C4)C2)C3)NC1 (configuration not stated) | -8 | -1 | 1.3 | 4 | 101 | 98
c1ccc(Sc2ncnc3c2oc2ccccc23)cc1 | 60 | -49 | 2.5 | 0 | 144* | 104
S=C(c1ccc(-c2cccc(Cl)c2)o1)N1CCOCC1 | 141* | -15 | 5.7* | -7 | 115 | 110
Cc1cccc(C(=O)N2CCN(Cc3ccc4c(c3)OCO4)CC2)c1 | -3 | -13 | 1 | -6 | 112 | 109
Fc1ccc(NC(=S)NNc2ncc(C(F)(F)F)cc2Cl)c(F)c1 | 0 | 59* | 0.35 | 62* | 46 | 49
COc1cc(/C=N/Nc2ccccc2[N+](=O)[O-])cc(OC)c1O | 3 | 10 | 1.3 | 9 | 91 | 95
CCN(CC)S(=O)(=O)c1cc(NC(=O)C(C)OC(=O)c2[nH]c(C)c(C(C)=O)c2C)ccc1C (configuration not stated) | 0 | 14 | 0.59 | 6 | 88 | 97
Cc1ccc(CN=c2c([N+](=O)[O-])nn(-c3ccc4c(c3)OCCO4)n2O)cc1 | 94 | -40 | 3.1 | 1 | 135* | 98
Cc1cc(C(=O)CN2C(=O)NC3(CCCCC3)C2=O)c(C)n1Cc1ccc2c(c1)OCO2 | 16 | -22 | 1.6 | -5 | 120 | 106
CCOc1ccc(NC(=O)c2ccc(NC(=O)COC(=O)Cc3ccc(OC)cc3)cc2)cc1 | 107 | -38 | 1.7 | -25 | 136* | 124
COc1ccc(C2SCC(=O)N2c2nnc(C34CC5CC(CC(C5)C3)C4)s2)cc1 (configuration not stated) | 11 | -6 | 1.1 | -2 | 105 | 99
Cc1c(Cl)cccc1NC(=S)N1CCN(S(=O)(=O)c2cccs2)CC1 | -2 | 8 | 0.85 | 2 | 92 | 99
O=C1CCCCC1Sc1nnc(Nc2ccccc2)s1 (configuration not stated) | 58 | -49 | 3.1 | -12 | 144* | 112
O=C(NN=C1CCCCCCCCCCC1)c1ccccc1F | 57 | -26 | 1.7 | -3 | 123 | 103
Cc1csc2ncc(C(=O)NCc3ccco3)c(=O)n12 | 7 | 1 | 1.2 | 1 | 99 | 102
CCN(CC)CCCNC(=O)CSc1nc(C)cc(C)n1 | -7 | 1 | 0.89 | 5 | 100 | 98
C=CCn1c(O)c(C=Nc2ccccc2)sc1=S | 39 | -33 | 1.6 | 0 | 129* | 102
C=CCSc1ncc(-c2ccccc2)cn1 | 19 | -40 | 2.2 | 9 | 136* | 94
c1ccc(COc2ccc(OCCCn3cncn3)cc2)cc1 | 136* | -15 | 5.3* | 31 | 114 | 77
O=C(Cc1ccccc1)NN1C(=O)C2C3C=CC(C3)[C@@H]2C1=O (some centres not stated) | 3 | -4 | 1.2 | -2 | 104 | 106
COc1ccc(NC(=O)/C=C/c2cc(OC)c(OC)c(OC)c2)cn1 | -2 | -1 | 0.95 | 22 | 100 | 87
CC(C)(C)c1cc(C(=O)N2CCc3ccccc32)ccn1 | -2 | 7 | 0.8 | -2 | 93 | 111
Cc1cccc(-n2ncc3c(NCc4cccs4)ncnc32)c1 | 76 | -34 | 2.2 | 2 | 131* | 102
Cc1csc(NC(=O)CCNC(=O)c2ccccc2Cl)n1 | -11 | -3 | 1.1 | 8 | 101 | 103
C/C(=N\NC(=O)c1ccn[nH]1)c1cn(C)nc1C | 55 | -32 | 1.8 | 4 | 129* | 100
Cc1cc(OC(C)C(=O)N/N=C/CC(C)c2ccccc2)ccc1Cl (configuration not stated) | -26 | 3 | 1.8 | 2 | 97 | 103
Cc1cccc(Cc2nnc(CCC(=O)N(CC3CC3)CC3CCCO3)o2)c1 (configuration not stated) | 50 | -39 | 2.4 | -12 | 136* | 116
